This passage reports Activity results from ChEMBL document CHEMBL1144703, “Identification of novel ligands for the RNA pseudoknot that regulate -1 ribosomal frameshifting” (Bioorg Med Chem, 2008).

Calls of active or inactive are those of the source. The calls are words filed in the database; no cut-off is given here.

Test [1] in a line: Activity at synthetic biotin-RNA pseudoknot assessed as increase in -1 ribosomal frameshifting efficiency at 250 uM by dual luciferase assay. Summed up:
(§1)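 Biotin-pseudoknot template ligated into dual luciferase vector (XhoI/SpeI). Coupled transcription/translation in rabbit reticulocyte lysate with compounds at 250 μM in DMSO; DMSO control. Frameshift efficiency from SDS–PAGE band quantification (100 vs 40 kDa, PhosphorImager) or dual luciferase firefly/Renilla ratio, 10 s reads; fold change = efficiency with compound / without; triplicate runs.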

The nature of test [2]: Activity at synthetic biotin-RNA pseudoknot assessed as increase in -1 ribosomal frameshifting efficiency at 250 uM by rabbit reticulocyte based transcription/translation-coupled assay. An outline of the steps:
as §1

Test [3] in a line: Activity at synthetic biotin-RNA pseudoknot assessed as increase in -1 ribosomal frameshifting efficiency by rabbit reticulocyte based transcription/translation-coupled assay. Summed up:
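Concentration series 25 nM to 250 μM in rabbit reticulocyte TNT-coupled assay with biotin-pseudoknot template; biotin at 250 μM as comparator. Frameshifting % from SDS–PAGE autoradiogram, frameshift (100 kDa) vs non-frameshift (40 kDa) protein.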

The next test concerns HEK293. The test can be described thus: Activity at synthetic biotin-RNA pseudoknot assessed as increase in -1 ribosomal frameshifting efficiency in human HEK293 cells at 250 uM by transcription/translation-coupled assay. The class given is cell-based. An outline of the steps: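 HEK 293 in DMEM, 10% FBS, 1% pen-strep, seeded to 40% confluence, transfected with biotin-pseudoknot dual luciferase construct (50 ng DNA, JetPEI) for 18 h, then compound in DMSO added for a further 18 h. Passive lysis 30 min at room temperature, protein normalised by Bradford (50 μg), firefly/Renilla luciferase ratio read.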

The subject of test [4] is Pea enation mosaic virus-1. The test can be described thus: Activity at PEMV RNA pseudoknot assessed as increase in -1 ribosomal frameshifting efficiency at 250 uM by dual luciferase based transcription/translation-coupled assay. Summed up:
(§2)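 Template carries PEMV pseudoknot in place of biotin-pseudoknot in dual luciferase vector. In vitro TNT-coupled transcription/translation in rabbit reticulocyte lysate, compounds in DMSO (DMSO control). Read-out by SDS–PAGE autoradiography, frameshift (100 kDa) vs non-frameshift (40 kDa) products quantified by PhosphorImager, or by dual luciferase (firefly then Renilla, 10 s each, ratio); luciferase values mean of triplicates.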

Test [5] concerns Pea enation mosaic virus-1. The test can be described thus: Activity at PEMV RNA pseudoknot assessed as increase in -1 ribosomal frameshifting efficiency at 250 uM by SDS-PAGE based transcription/translation-coupled assay. Summed up:
as §2

For the compound `CCOC(=O)N1CCN(C(=O)Nc2ccccc2SC)CC1`, the outcome in test [1] was Active.

For `CCOC(=O)c1cccc(NC(=O)N2CCCN2C(=O)c2cccnc2SCCCC#N)c1`, the result in test [1] was Active.

Regarding `CSc1ccccc1NC(=O)NCC(=O)OCc1ccccc1`, the outcome in test [1] was Active.

For `COC(=O)C(CCCCNC(=O)Nc1cc(F)ccc1F)NS(=O)(=O)c1ccc(C)cc1` (stereo unspecified), the Activity in test [2] is 13.7%; in test [1], 18.1%; in test [3], “Dose-dependent effect”; in the test with HEK293, 8.05%; in test [5] it was 7.6%. Further, the outcome in test [4] was inactive.

For the compound `COC(=O)c1cc(NC(=O)NCCSCc2ccccc2)cc(C(=O)OC)c1`, the result in test [1] was Active.

Take `CCOC(=O)C(CSCc1ccccc1)NC(=O)Nc1ccc(SC)cc1` (stereo unspecified): the outcome in test [1] was Active.
